Measurements from ChEMBL document CHEMBL5634203, “A Tiny Pocket Packs a Punch: Leveraging Pyridones for the Discovery of CNS-Penetrant Aza-indazole IRAK4 Inhibitors” (ACS Med Chem Lett, 2024).
Converted amounts (≈) assume the structure as drawn.

Experiments:
[1] = Kinetic solubility of compound in DMSO at pH 6.8 incubated for 24 hrs; format: physicochemical; settings: read-out: Kinetic_solubility
Procedure, shortened: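 Kinetic solubility assay at pH 6.8. Arithmetic mean of at least two experiments.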

[2] = Lipophilicity, log D of the compound at pH 7.4; format: physicochemical; settings: buffer
[3] = Plasma protein binding in rat assessed as unbound fraction; format: ADME, cell-free
[4] = Intrinsic clearance in human hepatocytes; format: ADME, cell-based, Hepatocyte
Procedure, shortened: (§1)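 Intrinsic clearance measured in human liver microsomes and in human hepatocytes and reported as scaled values. Arithmetic mean of at least two experiments.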

[5] = Intrinsic clearance in human liver microsomes; format: ADME, Microsome; settings: read-out: CLH; procedure, shortened: as §1
[6] = Plasma protein binding in human assessed as unbound fraction; format: ADME, cell-free
[7] = Unbound brain-to-plasma concentration ratio in Sprague-Dawley rat brain at 1 mg/kg, iv by LC-MS/MS analysis; format: ADME, organism-based; settings: read-out: K(p,uu,brain)
Procedure, shortened: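 Male Sprague Dawley rats dosed by infusion as a cassette. Total drug measured in brain (Cb) and plasma (Cp). Kpu,u calculated as (Cb×Fub)/(Cp×Fup), using the unbound fractions in brain and in plasma.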

Mus musculus [8] = experiment: Anti-inflammatory activity in po dosed C57BL/6 mouse assessed increase in LPS-induced IL-10 level in plasma preincubated with compound for 60 mins followed by LPS-induction and measured after 90 mins by ELISA analysis; settings: dose 10-100 mg/kg, time 150.0 min
[9] = Clearance in Sprague-Dawley rat measured for 4 hrs by LC-MS/MS analysis; format: ADME; settings: in vivo
Procedure, shortened: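 Male Sprague Dawley rats dosed by infusion. Clearance measured during the cassette Kpu,u procedure.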

Mus musculus [10] = experiment: Anti-inflammatory activity in po dosed C57BL/6 mouse assessed reduction in LPS-induced MCP-1 level in brain preincubated with compound for 60 mins followed by LPS-induction and measured after 90 mins by ELISA analysis; format: functional, organism-based; settings: dose 10-100 mg/kg, time 150.0 min
Procedure, shortened: (§2)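 Mice dosed orally with vehicle (0 mpk) or 10, 30 or 100 mpk, 60 min before intraperitoneal LPS. Cytokine levels and free drug concentration in plasma and brain taken 90 min after LPS. Each dose group compared by one-way ANOVA with the vehicle group given i.p. LPS.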

Mus musculus [11] = experiment: Anti-inflammatory activity in po dosed C57BL/6 mouse assessed reduction in LPS-induced IL-6 level in brain preincubated with compound for 60 mins followed by LPS-induction and measured after 90 mins by ELISA analysis; format: functional, organism-based; settings: dose 10-100 mg/kg, time 150.0 min; procedure, shortened: as §2
Mus musculus [12] = experiment: Anti-inflammatory activity in po dosed C57BL/6 mouse assessed reduction in LPS-induced IL-6 level in plasma preincubated with compound for 60 mins followed by LPS-induction and measured after 90 mins by ELISA analysis; format: functional, organism-based; settings: dose 10-100 mg/kg, time 150.0 min; procedure, shortened: as §2
Mus musculus [13] = experiment: Anti-inflammatory activity in po dosed C57BL/6 mouse assessed reduction in LPS-induced IL-1beta level in plasma preincubated with compound for 60 mins followed by LPS-induction and measured after 90 mins by ELISA analysis; format: functional, organism-based; settings: dose 10-100 mg/kg, time 150.0 min; procedure, shortened: as §2
Mus musculus [14] = experiment: Anti-inflammatory activity in po dosed C57BL/6 mouse assessed reduction in LPS-induced TNFalpha level in brain preincubated with compound for 60 mins followed by LPS-induction and measured after 90 mins by ELISA analysis; format: functional, organism-based; settings: dose 10-100 mg/kg, time 150.0 min; procedure, shortened: as §2
Mus musculus [15] = experiment: Anti-inflammatory activity in po dosed C57BL/6 mouse assessed reduction in LPS-induced TNFalpha level in plasma preincubated with compound for 60 mins followed by LPS-induction and measured after 90 mins by ELISA analysis; format: functional, organism-based; settings: dose 10-100 mg/kg, time 150.0 min; procedure, shortened: as §2
Mus musculus [16] = experiment: Anti-inflammatory activity in po dosed C57BL/6 mouse assessed reduction in LPS-induced MCP-1 level in plasma preincubated with compound for 60 mins followed by LPS-induction and measured after 90 mins by ELISA analysis; format: functional, organism-based; settings: dose 10-100 mg/kg, time 150.0 min; procedure, shortened: as §2
Mus musculus [17] = experiment: Anti-inflammatory activity in po dosed C57BL/6 mouse assessed reduction in LPS-induced IL-1beta level in brain preincubated with compound for 60 mins followed by LPS-induction and measured after 90 mins by ELISA analysis; format: functional, organism-based; settings: dose 10-100 mg/kg, time 150.0 min; procedure, shortened: as §2
Mus musculus [18] = experiment: Anti-inflammatory activity in po dosed C57BL/6 mouse assessed reduction in LPS-induced KC-GRO level in plasma preincubated with compound for 60 mins followed by LPS-induction and measured after 90 mins by ELISA analysis; format: functional, organism-based; settings: dose 10-100 mg/kg, time 150.0 min; procedure, shortened: as §2
Mus musculus [19] = experiment: Anti-inflammatory activity in po dosed C57BL/6 mouse assessed reduction in LPS-induced KC-GRO level in brain preincubated with compound for 60 mins followed by LPS-induction and measured after 90 mins by ELISA analysis; format: functional, organism-based; settings: dose 10-100 mg/kg, time 150.0 min; procedure, shortened: as §2

Row | SMILES | solubility kinetic at 24 h [1] [µg/mL] | logD [2] | fraction unbound [3] | CLH [4] [µL/min/mg] | microsomal CLint [5] [µL/min/mg] | fraction unbound [6] | Kp uu [7] | Activity (Mus musculus [8]) | clearance [9] [mL/min/kg] | Activity (Mus musculus [10]) | Activity (Mus musculus [11]) | Activity (Mus musculus [12]) | Activity (Mus musculus [13]) | Activity (Mus musculus [14]) | Activity (Mus musculus [15]) | Activity (Mus musculus [16]) | Activity (Mus musculus [17]) | Activity (Mus musculus [18]) | Activity (Mus musculus [19])
1 | CC(C)Oc1cc2nn(C34COC(C)(C3)C4)cc2cc1C(=O)Nc1cccn([C@H]2C[C@H]2F)c1=O | 56 (≈ 120 µM) | 2.74 | 0.047 | 3.8 | < 5.3 | 0.0232 | – | – | – | – | – | – | – | – | – | – | – | – | –
2 | CC(C)Oc1cc2nn(C34COC(C)(C3)C4)cc2cc1C(=O)Nc1cccn(C)c1=O | 58 (≈ 137 µM) | 2.16 | – | 3.43 | 7.07 | – | 1 | Dose-Dependent Effect | 11.2 | Dose-Dependent Effect | Dose-Dependent Effect | Dose-Dependent Effect | Dose-Dependent Effect | Dose-Dependent Effect | Dose-Dependent Effect | Dose-Dependent Effect | Dose-Dependent Effect | Dose-Dependent Effect | Dose-Dependent Effect
3 | CC(C)Oc1nc2nn(C34COC(C)(C3)C4)cc2cc1C(=O)Nc1cccn([C@@H]2C[C@@H]2F)c1=O | 6.6 (≈ 14.1 µM) | 2.61 | 0.083 | 3.3 | < 5.3 | 0.0127 | – | – | – | – | – | – | – | – | – | – | – | – | –
4 | CC(C)Oc1nc2nn(C34COC(C)(C3)C4)cc2cc1C(=O)Nc1cccn([C@H]2C[C@H]2F)c1=O | 25 (≈ 53.5 µM) | 2.54 | 0.0718 | 3 | < 5.3 | 0.0594 | 0.7 | – | 43 | – | – | – | – | – | – | – | – | – | –
